Measured values from ChEMBL document CHEMBL1123837, “1-Amino-substituted 4-methyl-5H-pyrido[3',4':4,5]pyrrolo[3,2-c]pyridines: a new class of antineoplastic agents” (J Med Chem, 1987).
Values belong to the molecule of their own block, whether it stands above or below them. Activity calls are given as the source filed them. The calls are words filed in the database; no cut-off is given here.

What was measured:
L1210 = test: In vitro cytotoxicity against L1210 cells was determined after 48 hours of incubation; assay type: functional, Mus musculus; details: Mus musculus, L1210, 48 h; read-out: ID50 (the source's name)
Summary of the method: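 Exponentially growing L1210 cells were cultured in RPMI 1640 with 2 mM glutamine, penicillin/streptomycin and 10% fetal calf serum, under 5% CO2 at 37 °C. Drugs dissolved in distilled water were added to cells at 0.8 × 10^5 cells/mL for 48 h, then cells were counted. ID50 was estimated by regression of dose-response data, as the mean of two values from two independent experiments.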

Calf thymus DNA = test: Binding affinity for DNA by ethidium bromide displacement assay; assay type: nucleic-acid assay; details: Bos taurus
Summary of the method: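 Competitive ethidium bromide displacement with calf thymus DNA at 10 µg/mL in 20 mM Na phosphate buffer, 0.1 M NaCl, 1 mM EDTA, pH 7.4. The apparent DNA affinity constant is given in 10^6 M^-1 ± standard deviation, from 6 values across two independent experiments.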

Mus musculus [1] = test: In vivo antitumor activity was determined against P388 leukemia cells expressed as treated/control at yhe dose of 2.5-40 mg/kg; IA = Inactive; assay type: functional, organism-based
Summary of the method: (§1)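 Following NCI protocols, 10^6 viable P388 leukemia cells were inoculated ip on day 0 into male or female CDF1 hybrid mice, 10 per test group. Compounds in distilled water were given ip (0.1 mL/10 g body weight) at various doses on days 1–5. T/C = median survival day of treated / median survival day of negative controls × 100.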

Mus musculus [2] = test: In vivo antitumor activity was determined against P388 leukemia cells expressed as treated/control at the dose of (1.25-80)mg/kg; IA = Inactive; assay type: functional, organism-based; summary of the method: as §1
Mus musculus [3] = test: In vivo antitumor activity was determined against P388 leukemia cells expressed as treated/control at the dose of (2.5-20)mg/kg(nontoxic at highest dose tested.); IA = Inactive; assay type: functional, organism-based; summary of the method: as §1
Mus musculus [4] = test: In vivo antitumor activity was evaluated on L1210 leukemia model and percent of treated/control of tumor cells was determined at 2.5 mg/kg dosage concentration.; assay type: functional
Summary of the method: as §1, with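 “10^5” for “10^6”, “L1210” for “P388”, “dosed” for “given”, “daily” for “at various doses”, “treated mice” for “treated”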

Mus musculus [5] = test: In vivo antitumor activity was determined against P388 leukemia cells expressed as treated/control at the dose of 50 mg/kg; assay type: functional; summary of the method: as §1
Mus musculus [6] = test: In vivo antitumor activity was determined against P388 leukemia cells expressed as number of animals survived; assay type: functional
Summary of the method: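 P388 leukemia, 10^6 viable cells inoculated ip on day 0 into CDF1 hybrid male or female mice, 10 mice per group. Compounds were given ip in distilled water (0.1 mL/10 g body weight) at various doses on days 1-5. Vehicle controls were treated the same way. NCI protocols were followed.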

Mus musculus [7] = test: In vivo antitumor activity was evaluated on L1210 leukemia model and percent of treated/control of tumor cells was determined at 1.25 mg/kg dosage concentration; assay type: functional
Summary of the method: as §1, with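 “10^5” for “10^6”, “L1210” for “P388”, “dosed” for “given”, “daily” for “at various doses”, “treated mice” for “treated”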

Mus musculus [8] = test: In vivo antitumor activity was evaluated on L1210 leukemia model and median survival day was determined at 2.5 mg/kg dosage concentration.; assay type: functional
Summary of the method: (§2)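 L1210 leukemia, 10^5 viable cells inoculated ip on day 0 into CDF1 hybrid male or female mice, 10 mice per group. Compounds were given ip in distilled water (0.1 mL/10 g body weight) on days 1-5. Vehicle controls were treated the same way. NCI protocols were followed. T/C = median survival day of treated mice / median survival day of vehicle controls × 100.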

Mus musculus [9] = test: In vivo antitumor activity was evaluated on L1210 leukemia model and weight change in tumors was determined at 2.5 mg/kg dosage concentration.; assay type: functional
Mus musculus [10] = test: In vivo antitumor activity was evaluated on L1210 leukemia model and median survival day was determined at 50 mg/kg dosage concentration; assay type: functional; summary of the method: as §2
Mus musculus [11] = test: In vivo antitumor activity was evaluated on L1210 leukemia model and percent of treated/control of tumor cells was determined at 10 mg/kg dosage concentration; assay type: functional
Summary of the method: as §1, with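 “10^5” for “10^6”, “L1210” for “P388”, “dosed” for “given”, “daily” for “at various doses”, “treated mice” for “treated”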

Mus musculus [12] = test: In vivo antitumor activity was evaluated on L1210 leukemia model and number of survivors (animals) was determined at 2.5 mg/kg dosage concentration; number of survivors given as 0/10; assay type: functional; summary of the method: as §2
Mus musculus [13] = test: In vivo antitumor activity was evaluated on L1210 leukemia model and median survival day was determined at 20 mg/kg dosage concentration; assay type: functional; summary of the method: as §2
Mus musculus [14] = test: In vivo antitumor activity was evaluated on L1210 leukemia model and median survival day was determined at 40 mg/kg dosage concentration; assay type: functional; summary of the method: as §2
Mus musculus [15] = test: In vivo antitumor activity was evaluated on L1210 leukemia model and percent of treated/control of tumor cells was determined at 20 mg/kg dosage concentration; assay type: functional; summary of the method: as §2
Mus musculus [16] = test: In vivo antitumor activity was evaluated on L1210 leukemia model and percent of treated/control of tumor cells was determined at 5 mg/kg dosage concentration; assay type: functional
Summary of the method: as §1, with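 “10^5” for “10^6”, “L1210” for “P388”, “dosed” for “given”, “daily” for “at various doses”, “treated mice” for “treated”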

Mus musculus [17] = test: In vivo antitumor activity was determined against P388 leukemia cells expressed as treated/control at the dose of 40 mg/kg; assay type: functional; summary of the method: as §1
Mus musculus [18] = test: In vivo antitumor activity was evaluated on L1210 leukemia model and median survival day was determined at 10 mg/kg dosage concentration; assay type: functional; summary of the method: as §2
Mus musculus [19] = test: In vivo antitumor activity was evaluated on L1210 leukemia model and percent of treated/control of tumor cells was determined at 40 mg/kg dosage concentration; assay type: functional
Summary of the method: as §1, with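 “10^5” for “10^6”, “L1210” for “P388”, “dosed” for “given”, “daily” for “at various doses”, “treated mice” for “treated”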

Mus musculus [20] = test: In vivo antitumor activity was evaluated on L1210 leukemia model and weight change in tumors was determined at 50 mg/kg dosage concentration; assay type: functional
Mus musculus [21] = test: In vivo antitumor activity was evaluated on L1210 leukemia model and number of survivors (animals) was determined at 1.25 mg/kg dosage concentration; number of survivors given as 0/10; assay type: functional; summary of the method: as §2
Mus musculus [22] = test: In vivo antitumor activity was determined against P388 leukemia cells expressed as treated/control at the dose of 20 mg/kg; assay type: functional; summary of the method: as §1
Mus musculus [23] = test: In vivo antitumor activity was evaluated on L1210 leukemia model and percent of treated/control of tumor cells was determined at 50 mg/kg dosage concentration; assay type: functional
Summary of the method: as §1, with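 “10^5” for “10^6”, “L1210” for “P388”, “dosed” for “given”, “daily” for “at various doses”, “treated mice” for “treated”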

Mus musculus [24] = test: In vivo antitumor activity was evaluated on L1210 leukemia model and number of survivors (animals) was determined at 50 mg/kg dosage concentration; number of survivors given as 0/10; assay type: functional; summary of the method: as §2
Mus musculus [25] = test: In vivo antitumor activity was evaluated on L1210 leukemia model and weight change in tumors was determined at 10 mg/kg dosage concentration; assay type: functional
Mus musculus [26] = test: In vivo antitumor activity was evaluated on L1210 leukemia model and weight change in tumors was determined at 20 mg/kg dosage concentration; assay type: functional
Mus musculus [27] = test: In vivo antitumor activity was evaluated on L1210 leukemia model and weight change in tumors was determined at 5 mg/kg dosage concentration; assay type: functional
Mus musculus [28] = test: In vivo antitumor activity was evaluated on L1210 leukemia model and number of survivors (animals) was determined at 5 mg/kg dosage concentration; number of survivors given as 0/10; assay type: functional; summary of the method: as §2
Mus musculus [29] = test: In vivo antitumor activity was evaluated on L1210 leukemia model and number of survivors (animals) was determined at 20 mg/kg dosage concentration; number of survivors given as 0/10; assay type: functional; summary of the method: as §2
Mus musculus [30] = test: In vivo antitumor activity was evaluated on L1210 leukemia model and weight change in tumors was determined at 40 mg/kg dosage concentration; assay type: functional
Mus musculus [31] = test: In vivo antitumor activity was evaluated on L1210 leukemia model and number of survivors (animals) was determined at 40 mg/kg dosage concentration; number of survivors given as 0/10; assay type: functional; summary of the method: as §2
Mus musculus [32] = test: In vivo antitumor activity was evaluated on L1210 leukemia model and number of survivors (animals) was determined at 10 mg/kg dosage concentration; number of survivors given as 3/10; assay type: functional; summary of the method: as §2
Mus musculus [33] = test: In vivo antitumor activity was evaluated on L1210 leukemia model and median survival day was determined at 5 mg/kg dosage concentration; assay type: functional; summary of the method: as §2
Mus musculus [34] = test: In vivo antitumor activity was determined against P388 leukemia cells expressed as treated/control at the dose of 10 mg/kg; assay type: functional; summary of the method: as §1
Mus musculus [35] = test: In vivo antitumor activity was evaluated on L1210 leukemia model and weight change in tumors was determined at 1.25 mg/kg dosage concentration; assay type: functional
Mus musculus [36] = test: In vivo antitumor activity was evaluated on L1210 leukemia model and median survival day was determined at 1.25 mg/kg dosage concentration; assay type: functional; summary of the method: as §2

K aff (Calf thymus DNA): 0.06
Compound: Cc1cnc(NCCCN2CCCC2)c2c3cnccc3n(C)c12
IC50 (L1210): 1.6 µM
T/C (Mus musculus [1]): inactive

K aff (Calf thymus DNA): 0.06
Compound: Cc1cnc(NCCCN2CCCCC2)c2c3cnccc3n(C)c12
IC50 (L1210): 3.6 µM
T/C (Mus musculus [1]): inactive

K aff (Calf thymus DNA): 27000 M⁻¹
Compound: Cc1c[nH]c(NCCCN2CCN(C)CC2)c2c3cnccc3nc1-2
IC50 (L1210): 59 µM
T/C (Mus musculus [2]): inactive

K aff (Calf thymus DNA): 16000 M⁻¹
Compound: CCCN(CCC)CCCNc1ncc(C)c2c1c1cnccc1n2C
IC50 (L1210): 8.6 µM
T/C (Mus musculus [3]): inactive

Compound: Cc1c[nH]c(NCCCN(C)C)c2c3cnccc3nc1-2
IC50 (L1210): 0.16 µM
T/C (Mus musculus [4]): 140%
T/C (Mus musculus [5]): 181
Survivors (Mus musculus [6]): 1
T/C (Mus musculus [7]): 127.5%
Median survival day (Mus musculus [8]): 12.9
Weight changes (Mus musculus [9]): 0.3 g
Median survival day (Mus musculus [10]): 8.2
T/C (Mus musculus [11]): 177%
Survivors (Mus musculus [12]): 0
Median survival day (Mus musculus [13]): 15.6
Median survival day (Mus musculus [14]): 9.25
T/C (Mus musculus [15]): 169.5%
T/C (Mus musculus [16]): 152%
T/C (Mus musculus [17]): 184
Median survival day (Mus musculus [18]): 16.25
T/C (Mus musculus [19]): 100%
K aff (Calf thymus DNA): 20000 M⁻¹
Weight changes (Mus musculus [20]): -2.4 g
Survivors (Mus musculus [21]): 0
T/C (Mus musculus [22]): 186
T/C (Mus musculus [23]): 89%
Survivors (Mus musculus [24]): 0
Weight changes (Mus musculus [25]): 0.5 g
Weight changes (Mus musculus [26]): -1.7 g
Weight changes (Mus musculus [27]): 0.3 g
Survivors (Mus musculus [28]): 0
Survivors (Mus musculus [29]): 0
Weight changes (Mus musculus [30]): -1.1 g
Survivors (Mus musculus [31]): 0
Survivors (Mus musculus [32]): 3
Median survival day (Mus musculus [33]): 14
T/C (Mus musculus [34]): 156
Weight changes (Mus musculus [35]): 0.3 g
Median survival day (Mus musculus [36]): 11.75
